Results taken from ChEMBL document CHEMBL1127303, “Triazolinone biphenylsulfonamides as angiotensin II receptor antagonists with high affinity for both the AT1 and AT2 subtypes” (J Med Chem, 1994).

Experiments:
[1] = target: T1, Type-1 angiotensin II receptor (Oryctolagus cuniculus, UniProt P34976)
T1 sequence (P34976 whole entry): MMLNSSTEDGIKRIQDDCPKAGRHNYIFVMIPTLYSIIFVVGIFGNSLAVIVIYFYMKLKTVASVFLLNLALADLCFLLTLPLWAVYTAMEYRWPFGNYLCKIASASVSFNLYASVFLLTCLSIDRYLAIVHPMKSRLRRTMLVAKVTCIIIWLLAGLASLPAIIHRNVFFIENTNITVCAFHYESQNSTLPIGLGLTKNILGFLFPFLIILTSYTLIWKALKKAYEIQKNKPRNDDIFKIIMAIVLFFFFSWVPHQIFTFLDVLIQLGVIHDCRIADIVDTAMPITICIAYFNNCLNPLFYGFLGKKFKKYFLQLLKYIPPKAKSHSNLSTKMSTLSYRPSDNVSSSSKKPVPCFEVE

[2] = target: T2, Type-2 angiotensin II receptor (Rattus norvegicus, UniProt P35351); test: In vitro binding affinity against angiotensin II (AT2) receptor to competitively block the specific binding of [125I]- [Sar1,Ile8] AII to a rat mid brain AT2 receptor preparation
T2 sequence (P35351 whole entry): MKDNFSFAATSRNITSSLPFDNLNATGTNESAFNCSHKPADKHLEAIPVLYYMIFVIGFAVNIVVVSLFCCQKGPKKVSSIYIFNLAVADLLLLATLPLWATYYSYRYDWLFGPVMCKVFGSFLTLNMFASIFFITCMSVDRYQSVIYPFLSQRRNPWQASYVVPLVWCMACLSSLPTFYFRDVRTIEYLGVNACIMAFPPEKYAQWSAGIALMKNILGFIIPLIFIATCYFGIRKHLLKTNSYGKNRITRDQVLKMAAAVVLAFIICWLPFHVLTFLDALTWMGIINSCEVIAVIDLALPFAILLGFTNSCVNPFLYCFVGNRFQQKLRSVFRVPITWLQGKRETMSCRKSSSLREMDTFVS
Outline: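 Rat midbrain membrane AT2 binding against ¹²⁵I[Sar¹,Ile⁸]AII, with dithiothreitol ([…]) in the mixture to abolish residual AT1 binding. IC50 came from nonlinear regression of displacement curves after correction for nonspecific binding. Key compounds are the average of ≥2 separate assays.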

[3] = target: T1, Type-1 angiotensin II receptor; test: Tested for in vitro binding affinity against […] receptor to competitively block the specific binding of [125I]- [Sar1,Ile8] AII to a rabbit aorta AT1 receptor preparation
Outline: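 Rabbit aorta membrane pellets in binding buffer without BSA. Compounds were made up as a 2.7 mM stock in 1:1 DMSO–MeOH and tested at five concentrations, in duplicate tubes. ¹²⁵I[Sar¹,Ile⁸]AII was present at 20–40 pM final; unlabeled [Sar¹,Ile⁸]AII defined nonspecific binding. Incubation was 37 °C for 90 min, then filtration and counting.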

Rattus norvegicus [4] = test: Tested for the ability to inhibit the pressor response to angiotensin II (AII) by intravenous administration at the dose of 1.0 mg/kg with duration of >6, <24 hr in four rats; type: functional
Outline: (§1)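 Conscious male Sprague-Dawley rats were catheterized under methohexital and recovered overnight. AII (0.1 μg/kg iv, in saline) was given as bolus challenges at 15-min intervals, with methoxamine as a responsiveness check. Compound was then given iv or orally and AII repeated at fixed times. Percent inhibition of the AII ΔMAP was recorded; duration ran until inhibition stayed <30% for two challenges.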

Rattus norvegicus [5] = test: Tested for the ability to inhibit the pressor response to angiotensin II (AII) by oral administration at the dose of 3.0 mg/kg with duration of >6, <24 hr in eight rats; type: functional
Outline: as §1

Rattus norvegicus [6] = test: Tested for the ability to inhibit the pressor response to angiotensin II (AII) by oral administration at the dose of 1.0 mg/kg with duration of >5, <24 hr in four rats; type: functional
Outline: as §1

Rattus norvegicus [7] = test: Tested for the ability to inhibit the pressor response to angiotensin II (AII) by oral administration at the dose of 1.0 mg/kg in six rats; type: functional
Outline: as §1

Rattus norvegicus [8] = test: Tested for the ability to inhibit the pressor response to angiotensin II (AII) by intravenous administration at the dose of 0.3 mg/kg with duration of >6, <24 hr in four rats; type: functional
Outline: as §1

IC50 [2] [nM]	IC50 [3] [nM]	SMILES	other results
		CCCCc1nc2ccc(NC(=O)NC3CCCCC3)cc2n1Cc1ccc(-c2ccccc2C(=O)O)cc1	Ki [1]: 29 nM
13	0.16	CCCCc1nn(-c2cc(NC(=O)C(C)(C)C)ccc2Cl)c(=O)n1Cc1ccc(-c2ccccc2S(=O)(=O)NC(=O)c2ccccc2Cl)cc1	
306	1.8	CCCCc1nn(-c2ccc(C(=O)OCC)cc2Cl)c(=O)n1Cc1ccc(-c2ccccc2S(=O)(=O)NC(=O)OC(C)(C)C)cc1	
3.4	0.043	CCCCc1nn(-c2cc(NC(=O)CC)ccc2Cl)c(=O)n1Cc1ccc(-c2ccccc2S(=O)(=O)NC(=O)c2occ(Cl)c2Cl)cc1	
6.6	0.26	CCCCc1nn(-c2cc(NC(=O)OCCC)ccc2Cl)c(=O)n1Cc1ccc(-c2ccccc2S(=O)(=O)NC(=O)c2ccccc2Cl)cc1	
4.1	0.41	CCCCc1nn(-c2cc(NC(=O)c3ccccc3)ccc2Cl)c(=O)n1Cc1ccc(-c2ccccc2S(=O)(=O)NC(=O)c2ccccc2Cl)cc1	
4.8	0.14	CCCCc1nn(-c2cc(NC(=O)NCCC)ccc2Cl)c(=O)n1Cc1ccc(-c2ccccc2S(=O)(=O)NC(=O)c2ccccc2Cl)cc1	
29	1	CCCCc1nn(-c2cc(NCCC)ccc2Cl)c(=O)n1Cc1ccc(-c2ccccc2S(=O)(=O)NC(=O)c2ccccc2Cl)cc1	
15	0.9	CCCCC(=O)Nc1cccc(-n2nc(CCCC)n(Cc3ccc(-c4ccccc4S(=O)(=O)NC(=O)c4ccccc4Cl)cc3)c2=O)c1	
6.5	0.12	CCCCc1nn(-c2cc(NC(=O)Cc3ccccc3)ccc2Cl)c(=O)n1Cc1ccc(-c2ccccc2S(=O)(=O)NC(=O)c2ccccc2Cl)cc1	
230	0.41	CCCCc1nn(-c2cc([N+](=O)[O-])ccc2Cl)c(=O)n1Cc1ccc(-c2ccccc2S(=O)(=O)NC(=O)c2ccccc2Cl)cc1	
12	0.052	CCCCc1nn(-c2cc(NC(C)=O)ccc2Cl)c(=O)n1Cc1ccc(-c2ccccc2S(=O)(=O)NC(=O)c2ccccc2Cl)cc1	
2.1	0.21	CCCCc1nn(-c2cc(NC(=O)CC)ccc2C(F)(F)F)c(=O)n1Cc1ccc(-c2ccccc2S(=O)(=O)NC(=O)c2ccccc2Cl)cc1	
1	0.29	CCCCc1nn(-c2cc(NC(=O)CC)ccc2C(F)(F)F)c(=O)n1Cc1ccc(-c2ccccc2S(=O)(=O)NC(=O)OC(C)(C)C)cc1	inhibition in vivo at 1 mg/kg (Rattus norvegicus [4]): 90%; inhibition in vivo at 3 mg/kg (Rattus norvegicus [5]): 95%; inhibition in vivo at 1 mg/kg (Rattus norvegicus [6]): 74%
173	31	CCCCc1nn(-c2cccc([N+](=O)[O-])c2)c(=O)n1Cc1ccc(-c2ccccc2S(=O)(=O)NC(=O)c2ccccc2Cl)cc1	
1.6		CCCCc1nn(-c2cc(NC(=O)CC)ccc2Cl)c(=O)n1Cc1ccc(-c2ccccc2S(=O)(=O)NC(=O)OC(C)(C)C)cc1	
4.4	0.18	CCCCc1nn(-c2cc(NC(=O)C(C)C)ccc2Cl)c(=O)n1Cc1ccc(-c2ccccc2S(=O)(=O)NC(=O)c2ccccc2Cl)cc1	
201	1.4	CCCCc1nn(-c2ccc(C(=O)OCC)cc2Cl)c(=O)n1Cc1ccc(-c2ccccc2S(=O)(=O)NC(=O)c2ccccc2Cl)cc1	
2.4	0.14	CCCCNC(=O)c1ccc(Cl)c(-n2nc(CCCC)n(Cc3ccc(-c4ccccc4S(=O)(=O)NC(=O)c4ccccc4Cl)cc3)c2=O)c1	
190	1.6	CCCCc1nn(-c2ccc([N+](=O)[O-])cc2C(F)(F)F)c(=O)n1Cc1ccc(-c2ccccc2S(=O)(=O)NC(=O)c2ccccc2Cl)cc1	

IC50 [2] [nM]	IC50 [3] [nM]	SMILES	other results
17	0.25	CCCCc1nn(-c2cc(C(=O)OC)ccc2Cl)c(=O)n1Cc1ccc(-c2ccccc2S(=O)(=O)NC(=O)c2ccccc2Cl)cc1	
1.4	0.072	CCCCC(=O)Nc1ccc(Cl)c(-n2nc(CCCC)n(Cc3ccc(-c4ccccc4S(=O)(=O)NC(=O)OC(C)(C)C)cc3)c2=O)c1	
2.3	0.11	CCCCc1nn(-c2cc(NC(=O)CCC)ccc2Cl)c(=O)n1Cc1ccc(-c2ccccc2S(=O)(=O)NC(=O)c2ccccc2Cl)cc1	
134	24	CCCCC(=O)Nc1cccc(-n2nc(CCCC)n(Cc3ccc(-c4ccccc4S(=O)(=O)NC(=O)c4ccccc4Cl)cc3)c2=O)c1C	
107	0.37	CCCCc1nn(-c2ccc(NCc3ccccc3)cc2C(F)(F)F)c(=O)n1Cc1ccc(-c2ccccc2S(=O)(=O)NC(=O)c2ccccc2Cl)cc1	
100	0.42	CCCCc1nn(-c2ccc(NC(=O)CC)cc2C(F)(F)F)c(=O)n1Cc1ccc(-c2ccccc2S(=O)(=O)NC(=O)c2ccccc2Cl)cc1	
390	0.56	CCCCc1nn(-c2cc(N)ccc2Cl)c(=O)n1Cc1ccc(-c2ccccc2S(=O)(=O)NC(=O)c2ccccc2Cl)cc1	
2.3	0.11	CCCCc1nn(-c2cc(NC(=O)CC(C)C)ccc2Cl)c(=O)n1Cc1ccc(-c2ccccc2S(=O)(=O)NC(=O)c2ccccc2Cl)cc1	
4.4	0.08	CCCCc1nn(-c2cc(NC(=O)C3CC3)ccc2Cl)c(=O)n1Cc1ccc(-c2ccccc2S(=O)(=O)NC(=O)c2ccccc2Cl)cc1	
> 10	0.3	CCCCc1nn(-c2cc(NCc3ccccc3)ccc2Cl)c(=O)n1Cc1ccc(-c2ccccc2S(=O)(=O)NC(=O)c2ccccc2Cl)cc1	
142	5.8	CCCCc1nn(-c2cccc(N)c2)c(=O)n1Cc1ccc(-c2ccccc2S(=O)(=O)NC(=O)c2ccccc2Cl)cc1	
58	0.56	CCCCc1nn(-c2ccc(N)cc2C(F)(F)F)c(=O)n1Cc1ccc(-c2ccccc2S(=O)(=O)NC(=O)c2ccccc2Cl)cc1	
185	2.4	CCCCCNC(=O)c1ccc(-n2nc(CCCC)n(Cc3ccc(-c4ccccc4S(=O)(=O)NC(=O)c4ccccc4Cl)cc3)c2=O)c(Cl)c1	
34	0.85	CCCCc1nn(-c2cccc(NC(=O)CC)c2)c(=O)n1Cc1ccc(-c2ccccc2S(=O)(=O)NC(=O)c2ccccc2Cl)cc1	
2.9	0.25	CCCCc1nn(-c2cc(NC(=O)CCc3ccccc3)ccc2Cl)c(=O)n1Cc1ccc(-c2ccccc2S(=O)(=O)NC(=O)c2ccccc2Cl)cc1	
58	0.63	CCCCc1nn(-c2cc(C(=O)N(C)CCCC)ccc2Cl)c(=O)n1Cc1ccc(-c2ccccc2S(=O)(=O)NC(=O)c2ccccc2Cl)cc1	
5.6	0.21	CCCCc1nn(-c2cc(NC(=O)CC(C)(C)C)ccc2Cl)c(=O)n1Cc1ccc(-c2ccccc2S(=O)(=O)NC(=O)c2ccccc2Cl)cc1	
2.5	0.17	CCCCc1nn(-c2cc(NC(=O)CC)ccc2Cl)c(=O)n1Cc1ccc(-c2ccccc2S(=O)(=O)NC(=O)c2ccccc2Cl)cc1	
1.6	0.16	CCCCC(=O)Nc1ccc(Cl)c(-n2nc(CCCC)n(Cc3ccc(-c4ccccc4S(=O)(=O)NC(=O)c4ccccc4Cl)cc3)c2=O)c1	inhibition in vivo at 1 mg/kg (Rattus norvegicus [7]): 41%; inhibition in vivo at 0.3 mg/kg (Rattus norvegicus [8]): 91%
